The results in this text go back to ChEMBL document CHEMBL1123358, “Design and synthesis of sodium (beta R*, gamma S*)-4-[[3-(4-acetyl-3-hydroxy-2-propylphenoxy)propyl] thio]-gamma-hydroxy-beta-methylbenzenebutanoate: a novel, selective, and orally active receptor antagonist of leukotriene D4” (J Med Chem, 1986).

The term ED50 denotes the midpoint of the dose-response relation. The low end stands for an effect at a small dose, the high end for a need for a large dose. In general, inhibition refers to how much of the control response was suppressed. The low end stands for a response near the control, the high end for a response far below the control. The Ki is the dissociation constant of the complex between target and ligand, obtained from inhibition or displacement. A higher Ki goes with weaker binding. What is called inhibition in vivo is the drop in the measured response relative to a control, in per cent. A higher inhibition in vivo goes with strong suppression.

The test system of assay [1] is Cavia porcellus. Description: In vivo activity against bronchoconstrictions induced by LTD4 (0.2 ug/kg, iv) in anesthetized guinea pig following id administration of compound. In kind it is functional. The method, boiled down:
(§1)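 Anesthetized, artificially ventilated guinea pigs received a single intraduodenal dose, then iv LTD₄ (0.2 μg/kg) bronchoconstriction challenge. Effective dose is the minimum dose giving more than 50% inhibition of bronchoconstriction within 50 min after dosing, with the number of experiments in parentheses.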

Assay [2] deals with Cavia porcellus. Description: In vivo activity against bronchoconstrictions induced by LTD4 (0.2 ug/kg, iv) in anesthetized guinea pig following iv administration of compound. The assay is classed as functional. The method, boiled down: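 Artificially ventilated, anesthetized guinea pigs were challenged with LTD₄ 0.2 μg/kg iv. Drug was given iv in cumulative doses, 5 min before each successive LTD₄ challenge. ED₅₀ is from one to two determinations, or mean ± SEM where repeated, with n in parentheses.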

The species named for assay [3] is Cavia porcellus. Description: In vitro inhibition of responses induced by LTD4 in Isolated terminal guinea pig ileum segments at 0.1 ug/mL. In kind it is functional. The method in brief:
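Terminal ileum segments (2.5 cm) in aerated Krebs-bicarbonate with atropine (10⁻⁶ M) and timolol maleate (0.5 μg/mL), held under 1 g passive force. After equilibration, submaximal control contractions to LTD₄ (0.3 ng/mL) were recorded. Test substance was given for 30 s, then the control LTD₄ concentration was re-added and tension was measured. Percent inhibition is at 0.1 μg/mL, mean ± SEM of three determinations.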

In assay [4] the target is T1, Cysteinyl leukotriene receptor 1 (Cavia porcellus, UniProt Q2NNR5).
T1 sequence (Q2NNR5 whole entry): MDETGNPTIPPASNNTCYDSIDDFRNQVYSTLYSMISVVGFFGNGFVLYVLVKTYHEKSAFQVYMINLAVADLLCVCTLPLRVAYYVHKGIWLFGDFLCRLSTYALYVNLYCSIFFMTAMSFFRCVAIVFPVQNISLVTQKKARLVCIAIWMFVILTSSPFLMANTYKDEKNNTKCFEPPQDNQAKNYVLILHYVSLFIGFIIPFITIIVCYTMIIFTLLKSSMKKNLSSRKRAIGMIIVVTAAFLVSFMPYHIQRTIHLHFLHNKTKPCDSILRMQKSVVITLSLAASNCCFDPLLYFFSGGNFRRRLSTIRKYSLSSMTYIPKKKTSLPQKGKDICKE
The assay is described as follows: Compound was tested for inhibition of radioligand [3H]LTD4 binding to Cysteinyl leukotriene D4 receptor in guinea pig lung membranes. In kind it is cell membranes, Membrane.

Assay [5] has as its system Cavia porcellus. Description: In vivo activity against bronchoconstrictions induced by LTD4 (0.2 ug/kg, iv) in anesthetized guinea pig administered intraduodenally at 5 mg/kg concentration of compound. The assay is classed as functional. The conditions noted are these: route intraduodenal. The method in brief:
as §1

Assay [6] addresses T1, Cysteinyl leukotriene receptor 1. Description: Compound was tested for inhibition of radioligand [3H]LTC4 binding to Cysteinyl leukotriene D4 receptor in guinea pig lung membranes. In kind it is cell membranes, Membrane.

Compound `CCCc1c(OCCCOc2ccc(C(=O)CCC(=O)O)cc2)ccc(C(C)=O)c1O` displayed an ED in assay [1] of 5 mg/kg. In assay [2], this compound registered a 50% effective dose (ED50) of 1.1 mg/kg. In addition, 0.1 µg/mL produced 49% inhibition in assay [3].

For the compound `CCCc1c(OCCCSc2ccc(CC(=O)O)cc2)ccc(C(C)=O)c1O`, the ED in assay [1] is 10 mg/kg. Also, the median effective dose (ED50) in assay [2] was 1.3 mg/kg. For the same compound, at 0.1 µg/mL the inhibition in assay [3] was 65%.

Compound `CCCc1c(OCCCSc2ccc(C(O)C(C)CC(=O)[O-])cc2)ccc(C(C)=O)c1O.[Na+]` (centres undefined) returned an ED in assay [1] greater than 10 mg/kg. In assay [2], this compound gave a 50% effective dose (ED50) of 1.5 mg/kg. The same compound had an inhibition at 0.1 µg/mL in assay [3] of 62%.

In assay [1], `CCCc1c(OCCCOc2ccc(C(=O)CCC(=O)O)cc2C)ccc(C(C)=O)c1O` displayed an ED greater than 10 mg/kg. In addition, in assay [3], testing at 0.1 µg/mL gave an inhibition of 53%.

`CCCc1c(OCCCOc2ccc(C(=O)CCC(=O)O)cc2F)ccc(C(C)=O)c1O`: the ED in assay [1] was 10 mg/kg. In assay [2], this compound showed a median effective dose (ED50) of 1 mg/kg. Further, 0.1 µg/mL produced 81% inhibition in assay [3].

In assay [1], `CCCc1c(OCCCSc2ccc(C(=O)CCc3nnn[nH]3)cc2)ccc(C(C)=O)c1O` returned an ED greater than 10 mg/kg. In addition, in assay [2], the median effective dose (ED50) is 0.6 mg/kg. This compound also had an inhibition at 0.1 µg/mL in assay [3] of 63%.

In turn, `CCCc1cc(C(=O)CCC(=O)O)ccc1SCCCOc1ccc(C(C)=O)c(O)c1CCC` came in with an ED in assay [1] of 10 mg/kg. In assay [2], this compound came in with an ED50 of 0.2 mg/kg. This compound registered an inhibition at 0.1 µg/mL in assay [3] of 37%.

As to `CCCc1c(OCCCSc2ccc(C(O)CCC(=O)O)cc2)ccc(C(C)=O)c1O` (centres undefined), the ED in assay [1] was determined as 10 mg/kg. The 50% effective dose (ED50) in assay [2] amounted to 0.5 mg/kg. Further, in assay [3], the inhibition at 0.1 µg/mL turned out to be 65%.

In assay [1], `CCCc1c(OCCCSc2ccc(C(=O)CCC(=O)O)cc2F)ccc(C(C)=O)c1O` yielded an ED of 10 mg/kg. In assay [2], the ED50 turned out to be 1.1 mg/kg. This compound showed an inhibition at 0.1 µg/mL in assay [3] of 82%.

In turn, `CCCc1c(OCCCSc2ccc(C(O)C(C)(C)CC(=O)[O-])cc2)ccc(C(C)=O)c1O.[Na+]` (centres undefined) came in with an ED in assay [1] of 5 mg/kg. The same compound displayed an ED50 in assay [2] of 0.5 mg/kg. The compound further had an inhibition at 0.1 µg/mL in assay [3] of 45%.

Regarding `CCCc1c(OCCCSc2ccc(C(O)[C@@H](C)CC(=O)[O-])cc2)ccc(C(C)=O)c1O.[Na+]` (some centres undefined), the inhibition constant (Ki) is 0.4 µM in assay [4] and 8.6 µM in assay [6]. In assay [1], the ED worked out at 5 mg/kg. The compound further registered an inhibition in vivo at 5 mg/kg in assay [5] greater than 50%. The compound further yielded a median effective dose (ED50) in assay [2] of 0.26 mg/kg. In addition, in assay [3], 0.1 µg/mL produced 73% inhibition.

In the case of `CCCc1c(OCC(O)CSc2ccc(C(=O)CCC(=O)O)cc2F)ccc(C(C)=O)c1O` (centres undefined), the ED in assay [1] is greater than 10 mg/kg. In assay [2], this compound registered an ED50 of 0.9 mg/kg. In assay [3], this compound gave an inhibition at 0.1 µg/mL of 32%.

Consider `CCCc1c(OCCCSc2ccc(C(=O)CCC(=O)O)cc2)ccc(C(C)=O)c1O`, for which, in assay [1], the ED turned out to be 10 mg/kg. This compound also registered an ED50 in assay [2] of 1.1 mg/kg. The compound also displayed an inhibition at 0.1 µg/mL in assay [3] of 63%.

`CCCc1c(OCC(O)COc2ccc3c(=O)cc(C(=O)O)oc3c2CCC)ccc(C(C)=O)c1O` (centres undefined) [FPL-55712] yielded an ED in assay [1] greater than 10 mg/kg. For the same compound, the 50% effect level in assay [2] (ED50) was put at a dose of 0.1 mg/kg. In assay [3], this compound returned an inhibition at 0.1 µg/mL of 83%.
